Assay results published in ChEMBL document CHEMBL1208706, “Synthesis, antidepressant evaluation and QSAR studies of novel 2-(5H-[1,2,4]triazino[5,6-b]indol-3-ylthio)-N-(substituted phenyl)acetamides” (2010).

The compounds below were run on Mus musculus (assay: Antidepressant activity in Swiss albino mouse assessed as reduction of immobility duration at 30 mg/kg, ip administered 3 times for 24 hrs measured after 1 hr last post dose by tail suspension test). Details: route intraperitoneal.
Assay type: functional
Parameters: scale not given: the % may be the effect or the level left
Outline: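 Adult male Swiss albino mice (22 ± 2 g), housed with controlled humidity, temperature and day-night cycle. Compound in DMSO given ip at 30 mg/kg at t = 0, 18 and 24 h; vehicle controls got DMSO ip at 5 mL/kg. Tail suspension run 1 h after the final dose, immobility scored over 6 min. %DID = [(A − B)/A] × 100 against control; n = 6, mean ± SEM, one-way ANOVA with Dunnett's test.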

Structure (SMILES)	Activity [%]
COc1ccc(NC(=O)CSc2nnc3c(n2)[nH]c2ccccc23)cc1	20.82
O=C(CSc1nnc2c(n1)[nH]c1ccccc12)Nc1ccc(Br)cc1	67.59
O=C(CSc1nnc2c(n1)[nH]c1ccccc12)NCc1ccccc1	56.75
COc1ccccc1NC(=O)CSc1nnc2c(n1)[nH]c1ccccc12	24.3
O=C(CSc1nnc2c(n1)[nH]c1ccccc12)Nc1cccc(Br)c1	66.57
O=C(CSc1nnc2c(n1)[nH]c1ccccc12)Nc1ccccc1	70.62
Cc1ccccc1NC(=O)CSc1nnc2c(n1)[nH]c1ccccc12	20.87
O=C(CSc1nnc2c(n1)[nH]c1ccccc12)Nc1ccccc1Cl	51.89
O=C(CSc1nnc2c(n1)[nH]c1ccccc12)Nc1ccccc1Br	42.84
O=C(CSc1nnc2c(n1)[nH]c1ccccc12)Nc1ccccc1[N+](=O)[O-]	42.66
Cc1cccc(NC(=O)CSc2nnc3c(n2)[nH]c2ccccc23)c1	26.29
COc1cccc(NC(=O)CSc2nnc3c(n2)[nH]c2ccccc23)c1	31.08
O=C(CSc1nnc2c(n1)[nH]c1ccccc12)Nc1cccc(Cl)c1	57.15
O=C(CSc1nnc2c(n1)[nH]c1ccccc12)Nc1cccc([N+](=O)[O-])c1	58.75
O=C(CSc1nnc2c(n1)[nH]c1ccccc12)Nc1ccc(Cl)cc1	68.33
Cc1ccc(NC(=O)CSc2n[nH]c3c4ccccc4nc-3n2)cc1	30.57
O=C(CSc1n[nH]c2c3ccccc3nc-2n1)NC1CCCCC1	47.51
O=C(CSc1nnc2c(n1)[nH]c1ccccc12)Nc1ccc([N+](=O)[O-])cc1	62.35
CNCCC(Oc1ccc(C(F)(F)F)cc1)c1ccccc1 (stereo unspecified) [FLUOXETINE]	69.48
CN(C)CCCN1c2ccccc2CCc2ccccc21 [IMIPRAMINE]	60.58
O=C(NCCN1CCOCC1)c1ccc(Cl)cc1 [MOCLOBEMIDE]	68.16
